Results on 22 compounds are retold here after ChEMBL document CHEMBL1144360, “Phenazine 5,10-dioxide derivatives as hypoxic selective cytotoxins” (2005).

Holding throughout (assay type): functional, Cricetulus griseus
The subject of assay [1] is Cricetinae gen. sp. Briefly: In vitro survival fraction of V79 cells after 2 hours upon treatment with compound under hypoxia at 20 uM. The arrangement: unit: %. An outline of the steps: (§1)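 Clonogenic assay on V79 suspension cultures gassed with air (aerobic) or nitrogen (hypoxia), exposed to compound for 2 h. Colony survival expressed as survival fraction relative to untreated control under the same gas condition. Assays run in duplicate with at least three repetitions; reported value is the mean of two separate experiments.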

Assay [2] concerns Cricetinae gen. sp. Briefly: In vitro survival fraction of V79 cells after 2 hours upon treatment with compound in air at 20 uM. Details: unit: %. An outline of the steps: as §1
Assay [3] concerns Cricetinae gen. sp. As to the kind of experiment: In vitro survival fraction of V79 cells after 2 hours upon treatment with compound under hypoxia at 10 uM. The arrangement: unit: %. An outline of the steps: as §1
In assay [4] the test system is Cricetinae gen. sp. Briefly: In vitro survival fraction of V79 cells after 2 hours upon treatment with compound in air at 10 uM. Details: unit: %. A digest of the protocol: as §1
For assay [5], the system named is Cricetinae gen. sp. Briefly: In vitro survival fraction of V79 cells after 2 hours upon treatment with compound under hypoxia at 5 uM. A digest of the protocol: as §1
The test system of assay [6] is Cricetinae gen. sp. Briefly: In vitro survival fraction of V79 cells after 2 hours upon treatment with compound in air at 5 uM. A digest of the protocol: as §1

Each structure is given as a SMILES string. Where “and” joins values, the source holds several entries; their conditions need not be identical. Equal values may be shown once.

For the compound `Nc1ccc2c(c1)[n+]([O-])c1ccc(Cl)cc1[n+]2[O-]`, the SF in assay [1] is listed as 0; in assay [2] it was 0; in assay [3], 3; in assay [4], 26.

Consider `Nc1ccc2nc3cc(Br)ccc3nc2c1`, for which the SF in assay [1] and in assay [2] was 0 in each case.

Take `Nc1ccc2nc3cc(C4OCCO4)ccc3nc2c1`: the SF in assay [1] and in assay [2] was 100 in each case.

For the compound `Cc1ccc2nc3cc(N)ccc3[n+]([O-])c2c1`, the SF in assay [1] is 100; in assay [2], 100 and 98.

Regarding `Cc1ccc2nc3cc(N)ccc3nc2c1`, the SF in assay [1] was determined as 100; in assay [2] it was 98.

For `[O-][n+]1c2ccc(C3OCCO3)cc2[n+]([O-])c2ccc(O)cc21`, the SF in assay [5] was found to be 5; in assay [1], 100; in assay [2], 100; in assay [6], 100.

For `[O-][n+]1c2ccc(Br)cc2[n+]([O-])c2ccc(O)cc21`, the SF came out at 0 in assay [1] and 80 in assay [2].

As for `Nc1ccc2nc3cc(Cl)ccc3nc2c1`, the SF was 100 in assay [1] and 0 in assay [2].

Take `Nc1ccc2c(c1)[n+]([O-])c1ccccc1[n+]2[O-]`: the SF in assay [1] is on record as 0; in assay [2], 2; in assay [3] it was 19; in assay [4] it was 64.

Consider `Oc1ccc2nc3cc(Br)ccc3nc2c1`, for which the SF in assay [1] and in assay [2] was 100 each time.

Consider `[O-][n+]1c2ccccc2[n+]([O-])c2cc(O)ccc21`, for which the SF in assay [1] is 73; in assay [2], 100.

In the case of `Cc1ccc2c(c1)[n+]([O-])c1ccc(N)cc1[n+]2[O-]`, the SF in assay [1] came out at 11; in assay [2] it was 61.

For `Nc1ccc2c(c1)[n+]([O-])c1ccc(C3OCCO3)cc1[n+]2[O-]`, the SF in assay [5] turned out to be 36; in assay [1], 0; in assay [2] it was 14; in assay [6] it was 100; in assay [3] it was 1; in assay [4], 86.

`Oc1ccc2nc3cc(Cl)ccc3nc2c1`: the SF in assay [1] and in assay [2] was 100 each time.

As for `Cc1ccc2nc3cc(O)ccc3nc2c1`, the SF in assay [1] and in assay [2] was 100 each time.

As to `COc1ccc2c(c1)[n+]([O-])c1ccc(O)cc1[n+]2[O-]`, the SF in assay [1] is recorded as 87; in assay [2], 100.

As to `[O-][n+]1c2ccc(Cl)cc2[n+]([O-])c2ccc(O)cc21`, the SF in assay [1] and in assay [2] was 100 in each case.

Turning to `O=Cc1ccc2nc3cc(O)ccc3nc2c1`, the SF in assay [1] amounted to 100; in assay [2], 98.

Take `COc1ccc2c(c1)[n+]([O-])c1ccc(N)cc1[n+]2[O-]`: the SF in assay [1] came to 23; in assay [2], 87.

In the case of `Nc1ccc2c(c1)[n+]([O-])c1ccc([N+](=O)[O-])cc1[n+]2[O-]`, the SF in assay [1] came out at 2; in assay [2] it was 1; in assay [3] it was 65; in assay [4], 58.

As to `Cc1ccc2c(c1)[n+]([O-])c1ccc(O)cc1[n+]2[O-]`, the SF in assay [1] is given as 100; in assay [2], 93.

As to `Nc1ccc2c(c1)[n+]([O-])c1ccc(Br)cc1[n+]2[O-]`, the SF in assay [1] was 0; in assay [2], 12; in assay [3], 3; in assay [4], 64.
